Measurements published in publication PMC3962999 (The Biochemical journal, 2011).
“And” between values parts separate entries of the source, which are not always exact repeats. Identical values can stand only once. Like-named read-outs stand apart in the source and are kept apart here.

Assays:
PBD1 (PPIP5K1) = molecular target: T1, PBD1 (PPIP5K1) (Homo sapiens, UniProt Q6PFW1); assay: SPR equilibrium binding to immobilized lipid vesicles, PBD1; conditions: for binding to PBD1: SPR, in words
T1 sequence (Q6PFW1 382-917): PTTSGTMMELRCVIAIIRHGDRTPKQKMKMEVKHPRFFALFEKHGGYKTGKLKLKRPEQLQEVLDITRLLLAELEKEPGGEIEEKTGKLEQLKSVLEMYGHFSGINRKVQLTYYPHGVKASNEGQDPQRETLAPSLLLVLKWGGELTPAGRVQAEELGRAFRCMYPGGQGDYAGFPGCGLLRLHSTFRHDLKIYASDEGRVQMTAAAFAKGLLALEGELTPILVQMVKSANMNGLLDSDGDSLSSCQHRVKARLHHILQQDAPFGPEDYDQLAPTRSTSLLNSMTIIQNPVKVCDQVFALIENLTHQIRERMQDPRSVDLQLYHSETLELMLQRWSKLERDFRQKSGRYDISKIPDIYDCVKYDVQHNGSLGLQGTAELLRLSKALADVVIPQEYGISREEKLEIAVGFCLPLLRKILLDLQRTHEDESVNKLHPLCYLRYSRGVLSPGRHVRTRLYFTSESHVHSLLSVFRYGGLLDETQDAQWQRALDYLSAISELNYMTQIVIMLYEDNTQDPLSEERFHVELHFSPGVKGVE
Procedure, shortened: (§1)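 Large unilamellar vesicles (PtdCho/PtdE/test phosphoinositide 77:20:3) were captured on an L1 chip to 5000 RU. Signals were corrected against phosphoinositide-free vesicles. Kd came from nonlinear fitting of Req = Rmax/(1+Kd/C). Concentrations were: GRP-1 PH domain 2.5–125 nM; PBD1 on PtdIns(3,4,5)P₃ 5–150 nM; bisphosphate vesicles 75–1900 nM.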

PBD2 (PPIP5K2) = molecular target: T2, PBD2 (PPIP5K2) (Homo sapiens, UniProt O43314); assay: SPR equilibrium binding to immobilized lipid vesicles, PBD2; conditions: for binding to PBD2: SPR, in words
T2 sequence (O43314 371-901 isoform O43314-2): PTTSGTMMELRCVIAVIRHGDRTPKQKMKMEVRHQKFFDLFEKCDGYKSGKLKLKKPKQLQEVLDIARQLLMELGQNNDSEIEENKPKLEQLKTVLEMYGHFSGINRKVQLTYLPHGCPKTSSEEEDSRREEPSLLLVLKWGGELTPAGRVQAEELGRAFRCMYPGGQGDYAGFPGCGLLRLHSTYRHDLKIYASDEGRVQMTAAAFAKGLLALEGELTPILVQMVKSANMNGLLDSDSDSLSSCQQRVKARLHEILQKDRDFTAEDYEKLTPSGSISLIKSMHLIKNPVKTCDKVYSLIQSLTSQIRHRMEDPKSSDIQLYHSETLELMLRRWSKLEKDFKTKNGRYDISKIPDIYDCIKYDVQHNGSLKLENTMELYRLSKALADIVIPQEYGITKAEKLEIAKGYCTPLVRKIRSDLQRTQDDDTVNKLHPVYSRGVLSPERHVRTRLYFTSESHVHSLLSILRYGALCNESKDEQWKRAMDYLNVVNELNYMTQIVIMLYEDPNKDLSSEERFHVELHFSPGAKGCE
Procedure, shortened: as §1

NIH 3T3 cells = assay: Confocal immunofluorescence of FLAG-PPIP5K1 translocation to the plasma membrane; type: cell-based
Procedure, shortened: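 NIH 3T3 cells on glass-bottom dishes were transfected 24 h after seeding with full-length FLAG-tagged human PPIP5K1 (Lipofectamine 2000). The next day they were serum-starved 3 h, then given PDGF. Cells were fixed in 3 % paraformaldehyde/4 % sucrose (15 min, 23 °C), permeabilized with 0.2 % Triton X-100, and blocked. Staining used anti-FLAG (2 h, 37 °C), Alexa 488 secondary and DAPI. Confocal ×63 line intensity profiles gave plasma membrane/cytoplasm pixel intensity ratios.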

PPIP5K1 kinase domain [1] = molecular target: T3, PPIP5K1 kinase domain (Homo sapiens, UniProt Q6PFW1); conditions: cited from earlier work
T3 sequence (Q6PFW1 1-387 limits assumed): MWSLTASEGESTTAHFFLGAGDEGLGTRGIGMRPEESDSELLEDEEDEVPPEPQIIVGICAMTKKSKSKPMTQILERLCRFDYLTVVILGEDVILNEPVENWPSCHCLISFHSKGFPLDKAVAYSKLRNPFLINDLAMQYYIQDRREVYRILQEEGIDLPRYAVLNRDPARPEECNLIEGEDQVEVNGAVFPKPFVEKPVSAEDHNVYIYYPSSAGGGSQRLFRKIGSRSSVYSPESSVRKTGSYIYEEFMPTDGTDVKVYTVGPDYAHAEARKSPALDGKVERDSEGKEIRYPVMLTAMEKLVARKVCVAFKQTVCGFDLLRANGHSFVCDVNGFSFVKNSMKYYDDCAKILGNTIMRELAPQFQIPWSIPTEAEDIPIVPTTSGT

PPIP5K1 kinase domain [2] = molecular target: T3, PPIP5K1 kinase domain; assay: Kinase assay with PPIP5K1 kinase domain; type: biochemical; conditions: ratio of kcat/Km, this study
[3] = test system: full-length recombinant human PPIP5K1; conditions: in vitro; cited from earlier work
[4] = molecular target: T4, phosphatase-like domain of PPIP5K2 (PBD2) (Homo sapiens, UniProt O43314); assay: Phosphatase assay with phosphatase-like domain of PPIP5K2; type: biochemical; conditions: for hydrolysis of inositol phosphate: results not shown
T4 sequence (O43314 371-901 isoform O43314-2): T2 sequence (O43314 371-901 isoform O43314-2)
Procedure, shortened: (§2)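 Enzyme and 50 mM p-nitrophenyl phosphate were incubated at 37 °C in EDTA-free phosphatase buffer: 5 mM Hepes pH 7.2, 100 mM KCl, 2 mM MgCl₂, 0.5 mg/ml BSA. Reactions were stopped with 1 M NaOH, and p-nitrophenol accumulation was read as absorbance. Phosphatase-like domains were His-tagged constructs made in E. coli with pGro7 chaperones, purified by Ni-NTA then SP cation exchange. hMIPP was recombinant.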

[5] = molecular target: T5, phosphatase-like domain of PPIP5K1 (PBD1) (Homo sapiens, UniProt Q6PFW1); assay: Phosphatase assay with phosphatase-like domain of PPIP5K1; type: biochemical; conditions: for hydrolysis of inositol phosphate: up to 15 h at 37 °C, trace 3H-labelled material (InsP6 also 1 μM)
T5 sequence (Q6PFW1 382-917): T1 sequence (Q6PFW1 382-917)
Procedure, shortened: as §2

PBD2 = molecular target: T6, PBD2 (Homo sapiens, UniProt O43314); assay: PEG precipitation [3H]InsP6 binding assay
T6 sequence (O43314 371-901 isoform O43314-2): T2 sequence (O43314 371-901 isoform O43314-2)
Procedure, shortened: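 PBD2 (32 μg) was incubated 20 min at 4 °C in 25 mM Hepes pH 7.2 containing 5 mg/ml γ-globulin, 100 mM KCl, 1 mM EDTA and 1 mM DTT. Each tube held ~15000 d.p.m. [³H]InsP₆ plus increasing unlabelled InsP₆ or C₈-PtdIns(3,4,5)P₃. Ice-cold 30 % PEG was added, samples were held 10 min at 0–4 °C and centrifuged at 10 000 g. Washed pellets were counted, and Kd and Bmax came from the saturation binding plot.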

GRP-1 PH domain [6] = molecular target: T7, GRP-1 PH domain (Mus musculus, UniProt O08967); conditions: read-out: Kd, values published by others; same technique; cited from earlier work
T7 sequence (O08967 264-380 limits assumed): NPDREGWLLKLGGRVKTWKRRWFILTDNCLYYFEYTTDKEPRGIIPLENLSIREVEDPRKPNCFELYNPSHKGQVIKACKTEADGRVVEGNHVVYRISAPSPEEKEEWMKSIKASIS

GRP-1 PH domain [7] = molecular target: T7, GRP-1 PH domain; assay: SPR equilibrium binding to immobilized lipid vesicles, GRP-1 PH domain
Procedure, shortened: as §1

[8] = Stability of InsP8 through acid-quench, neutralization and HPLC; type: physicochemical; conditions: HPLC-purified [3H]InsP8
hMIPP = molecular target: T8, hMIPP (Homo sapiens, UniProt Q9UNW1); assay: Hydrolysis of p-nitrophenyl phosphate by hMIPP; type: biochemical; conditions: 50 mM p-nitrophenyl phosphate, 90 ug hMIPP
T8 sequence (Q9UNW1 31-487): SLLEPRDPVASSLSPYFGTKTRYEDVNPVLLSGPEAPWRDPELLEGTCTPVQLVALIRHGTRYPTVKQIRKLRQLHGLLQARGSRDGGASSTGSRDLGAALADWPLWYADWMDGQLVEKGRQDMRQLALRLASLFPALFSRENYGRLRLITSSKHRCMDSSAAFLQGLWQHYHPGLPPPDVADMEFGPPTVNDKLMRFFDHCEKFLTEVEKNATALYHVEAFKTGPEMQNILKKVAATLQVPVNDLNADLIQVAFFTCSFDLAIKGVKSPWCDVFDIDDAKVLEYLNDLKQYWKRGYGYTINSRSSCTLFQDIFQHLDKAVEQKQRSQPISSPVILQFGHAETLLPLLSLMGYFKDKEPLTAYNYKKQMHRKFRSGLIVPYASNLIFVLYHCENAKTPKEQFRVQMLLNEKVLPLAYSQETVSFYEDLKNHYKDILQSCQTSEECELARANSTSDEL
Procedure, shortened: as §2

## Ptd4P
PBD1 (PPIP5K1)
  binding to PBD1: did not bind
PBD2 (PPIP5K2)
  binding to PBD2: did not bind

## PDGF
NIH 3T3 cells; 50 ng/ml PDGF, 5 min
  proportion of PPIP5K1 at the plasma membrane: significant increase

## O=P(O)(O)OC1[C@@H](OP(=O)(O)O)[C@H](OP(=O)(O)O)C(OP(=O)(O)OP(=O)(O)O)[C@H](OP(=O)(O)O)[C@H]1OP(=O)(O)O (some centres unmarked) [5-PP-InsP5]
PPIP5K1 kinase domain [1]
  catalytic specificity for 5-PP-InsP5 relative to InsP6: 2.5 fold
PPIP5K1 kinase domain [2]
  catalytic preference for 5-PP-InsP5 over InsP6: 80 fold
[3]
  dephosphorylation by full-length PPIP5K1: does not de-phosphorylate
[4]
  hydrolysis of inositol phosphate: Identical results
[5]
  hydrolysis of inositol phosphate: none of these polyphosphates were hydrolysed

## PtdIns(3,4)P2
PBD1 (PPIP5K1); PBD1
  affinity relative to PtdIns(3,4,5)P3 (fold lower): approx. 6 fold
PBD1 (PPIP5K1)
  binding to PBD1: significantly weaker ligands

## O=P(O)(O)O[C@H]1[C@H](OP(=O)(O)O)[C@@H](OP(=O)(O)O)[C@H](OP(=O)(O)O)[C@@H](OP(=O)(O)O)[C@H]1OP(=O)(O)O [InsP6]
PBD2; InsP6 binding to PBD2
  Bmax: 0.6 mol/mol of protein
PBD2; saturation binding plot, 4 °C
  Kd: 600 nM and 570 nM
[3]
  dephosphorylation by full-length PPIP5K1: does not de-phosphorylate
[4]
  hydrolysis of inositol phosphate: Identical results
[5]
  hydrolysis of inositol phosphate: none of these polyphosphates were hydrolysed

## Ptd3P
PBD1 (PPIP5K1)
  binding to PBD1: did not bind
PBD2 (PPIP5K2)
  binding to PBD2: did not bind

## O=P(O)(O)OC1[C@@H](OP(=O)(O)O)[C@H](OP(=O)(O)O)C(O)[C@H](OP(=O)(O)O)[C@H]1OP(=O)(O)O (some centres unmarked) [Ins(1,3,4,5,6)P5]
[3]
  dephosphorylation by full-length PPIP5K1: does not de-phosphorylate

## O=P(O)(O)OC1C(OP(=O)(O)O)C(OP(=O)(O)OP(=O)(O)O)C(OP(=O)(O)O)C(OP(=O)(O)OP(=O)(O)O)C1OP(=O)(O)O (centres unmarked) [[PP]2-InsP4, 1/3,5-[PP]2-InsP4]
[3]
  dephosphorylation by full-length PPIP5K1: does not de-phosphorylate
[4]
  hydrolysis of inositol phosphate: Identical results
[5]
  hydrolysis of inositol phosphate: none of these polyphosphates were hydrolysed

## CCCCC/C=C\C/C=C\C/C=C\C/C=C\CCCC(=O)O[C@H](COC(=O)CCCCCCCCCCCCCCCCC)COP(=O)(O)O[C@H]1[C@H](O)[C@@H](OP(=O)(O)O)[C@H](OP(=O)(O)O)[C@@H](OP(=O)(O)O)[C@H]1O [PtdIns(3,4,5)P3]
GRP-1 PH domain [6]
  Kd: 28 to 170 nM
PBD1 (PPIP5K1)
  Kd: 96 nM
GRP-1 PH domain [7]
  Kd: 59 nM
PBD2 (PPIP5K2)
  Kd: 705 nM

## InsP8
[8]
  dephosphorylation after acid-quench, neutralization and HPLC: did not detect any dephosphorylation
  recovery after acid-quench, neutralization and HPLC: > 85%
[4]
  hydrolysis of inositol phosphate: Identical results
[5]
  hydrolysis of inositol phosphate: none of these polyphosphates were hydrolysed

## CCCCCCCC(=O)OC[C@H](COP(=O)(O)OC1[C@H](O)[C@H](OP(=O)(O)O)C(OP(=O)(O)O)[C@H](OP(=O)(O)O)[C@H]1O)OC(=O)CCCCCCC (some centres unmarked) [C8 soluble analogue of PtdIns(3,4,5)P3, C8-PtdIns(3,4,5)P3, reference compound]
PBD2; PEG-precipitation assay
  potency relative to InsP6 at displacing [3H]InsP6: 2- to 3 fold
[5]; PBD1 35 μg/ml, 24 h at 37 °C, 1 mM lipid
  hydrolysis of the lipid (phosphate release): unable to detect any hydrolysis

## O=P(O)(O)OC1[C@@H](OP(=O)(O)O)[C@@H](OP(=O)(O)O)C(OP(=O)(O)OP(=O)(O)O)[C@H](OP(=O)(O)O)[C@H]1OP(=O)(O)O (some centres unmarked) [1/3-PP-InsP5]
[4]
  hydrolysis of inositol phosphate: Identical results
[5]
  hydrolysis of inositol phosphate: none of these polyphosphates were hydrolysed

## O=c1cc(N2CCOCC2)oc2c(-c3ccccc3)cccc12 [LY294002, reference compound]
NIH 3T3 cells; 15 min pre-treatment with 100 μM LY294002 before 50 ng/ml PDGF for 5 min
  PDGF-induced translocation of PPIP5K1: largely prevented

## PtdIns(3,5)P2
PBD1 (PPIP5K1)
  binding to PBD1: no significant binding
PBD2 (PPIP5K2)
  binding to PBD2: did not bind

## Ptd5P
PBD1 (PPIP5K1)
  binding to PBD1: did not bind
PBD2 (PPIP5K2)
  binding to PBD2: did not bind

## O=[N+]([O-])c1ccc(OP(=O)(O)O)cc1 [p-nitrophenyl phosphate, reference compound]
hMIPP
  rate of p-nitrophenyl phosphate hydrolysis: approx. 10 nM/mg of protein per min
[4]; 50 mM p-nitrophenyl phosphate, 90 μg PBD2
  hydrolysis of p-nitrophenyl phosphate: no activity
[5]; 50 mM p-nitrophenyl phosphate, 90 μg PBD1
  hydrolysis of p-nitrophenyl phosphate: no activity
